Published values collected from several papers.
Compare with care: the assays were run in different laboratories.
Target: Serine/threonine-protein kinase N2 (PKN2, Homo sapiens, UniProt Q16513)

Structure (SMILES) | read-out | method | tested at | remaining binding [%]
F[C@@H]1CCN(c2nccc(-c3cnn4ncccc34)n2)C1 | binding |  | 1 µM | 100
CC(=O)Nc1c(C(C)=O)c(=O)n(C)c2nc(-c3ccc(Cl)cc3Cl)c(-c3ccc(Cl)cc3)cc12 | cell-free assay | competition with immobilised ligand | 1 µM | 100
O=C(NCCCN1CCOCC1)c1ccc(Nc2ncc(Cl)c(-c3ccc(Cl)s3)n2)cc1 | binding | competition with immobilised ligand | 1 µM | 36
CN(c1nccc(-c2cnn3ncccc23)n1)C1CC1 | binding |  | 1 µM | 89
C=CC(=O)N1CCC(C(=O)NCC(=O)N2CCN(c3nc(-c4cnc(N)nc4C(F)F)nc(N4CCOCC4)n3)CC2)CC1 | binding | competition with immobilised ligand | 1 µM | 84
COc1cnc(Nc2cccc(S(N)(=O)=O)c2)nc1N1CCN(c2ccccc2)C(=O)C1 | binding | competition with immobilised ligand | 1 µM | 100
CN([C@@H]1CCc2c(CC(=O)O)c3cc(S(C)(=O)=O)ccc3n2C1)S(=O)(=O)c1ccc(F)cc1 | cell-free assay | competition with immobilised ligand | 1 µM | 100
COc1cnc(Nc2cccc(S(N)(=O)=O)c2)nc1N1CCN(c2ccccc2)CC1 | binding | competition with immobilised ligand | 1 µM | 100
Cn1nc(C(=O)NCc2ccc(C(=O)O)cc2)cc1-c1ccc2[nH]ccc2c1 | cell-free assay | competition with immobilised ligand | 0.1 µM | 100
Cc1cnn2ncc(-c3ccnc(N(C)C)n3)c2c1 | binding |  | 1 µM | 94
Cc1nc(C2CCN(C(=O)c3ccc(OC(F)(F)F)cc3N)CC2)c2ncc(N3CCN(C)CC3)cc2n1 | cell-free assay | competition with immobilised ligand | 1 µM | 100
O=C(Nc1c[nH]nc1C(=O)NC1CCNCC1)c1cc(F)cc(F)c1 | binding | competition with immobilised ligand | 1 µM | 100
O=C(c1ccc(Nc2nccc(-c3cc4ccccc4s3)n2)cc1)N1CCC(N2CCCC2)CC1 | binding | competition with immobilised ligand | 1 µM | 45
FC(F)(F)Oc1cccc(-c2cnc3ccc(-c4ccncc4)nn23)c1 | cell-free assay | competition with immobilised ligand | 5 µM | 91
Nc1ncc2c(n1)-c1c([nH]c3ccc(C#CC4CC4)cc13)CCCC2 | binding | competition with immobilised ligand | 1 µM | 72
C[C@@H]1CCN(c2nccc(-c3cnn4ncccc34)n2)C1 | binding |  | 1 µM | 71
C[C@@H](c1ccc(-n2cnc3c(N)ncnc32)cc1)N1CCc2nn(C)c(Cc3ccccc3)c2C1=O | binding | competition with immobilised ligand | 0.1 µM | 84
COc1cccc(CNC(=O)c2nc3scc(COCc4ccc(C(=O)O)cc4)c3c(=O)[nH]2)c1 | cell-free assay | competition with immobilised ligand | 1 µM | 98
N[C@@H]1CCN(c2nccc(-c3cnn4ncccc34)n2)C1 | binding |  | 1 µM | 100
C[C@@H]1CN(c2cc(-c3n[nH]c4ccc(OC5(C)CC5)cc34)ncn2)C[C@H](C)O1 | cell-free assay | competition with immobilised ligand | 0.1 µM | 89
O=C(c1ccc(Nc2ncc(Cl)c(-c3ccc(Cl)s3)n2)cc1)N1CCC(N2CCCC2)CC1 | binding | competition with immobilised ligand | 1 µM | 56
CN(CCCC(F)(F)F)c1nccc(-c2cnn3ncccc23)n1 | binding |  | 1 µM | 74
